# A selection: hits, their analogues and other compounds. The true share with any hit is near 2.1%.
# UCH37 inh: human UCH37 deubiquitinating enzyme inhibition | AID 588478 | 330,000 compounds, 0.33% hits | Q9Y5K5 | inhibition, % (test concentration not listed) | purified proteasome/UCH37, Ub-AMC cleavage fluorescence;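 active means mean inhibition over replicate wells above about 20%, limit read from the data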;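 further: 0% = compound-free wells with enzyme and 100% = wells lacking proteasome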
# Target sequence (Q9Y5K5 whole entry, looked up): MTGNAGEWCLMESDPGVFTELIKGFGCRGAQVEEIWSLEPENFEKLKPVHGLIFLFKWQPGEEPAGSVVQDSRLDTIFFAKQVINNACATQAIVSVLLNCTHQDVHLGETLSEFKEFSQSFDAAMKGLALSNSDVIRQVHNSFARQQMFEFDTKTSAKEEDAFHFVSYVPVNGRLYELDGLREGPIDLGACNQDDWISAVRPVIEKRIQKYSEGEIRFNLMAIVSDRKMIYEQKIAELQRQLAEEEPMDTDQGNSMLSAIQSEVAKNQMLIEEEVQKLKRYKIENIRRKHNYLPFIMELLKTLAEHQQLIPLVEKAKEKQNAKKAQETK
#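 Material: human UCH37 enzyme supplied as purified proteasome complex / Amount: 0.15 nM proteasome as dispensed / Buffer or medium: pH 7.4 Tris-HCl (50 mM) with ovalbumin, ATP-MgCl2, DTT / Times: preincubation 30 min, reaction 25 min, room temperature / Technique: AMC fluorescence from Ub-AMC cleavage, excitation 355 nm, emission 460 nm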
# Cardio protect: modulators protecting cardiomyocytes from myocardial damage. H9c2 cardiomyocytes, H2O2 injury protection, ATPLite, 2 h. protection from H2O2 cell death, % at 20 µM. 360,000 compounds, 0.63% hits;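 active means compounds giving at least 50% protection of heart cells from peroxide-induced death in the single-dose screen, raw or plate-pattern-corrected value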;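 further: 0% = DMSO wells with peroxide and 100% = DMSO wells without peroxide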
# CRFBP-R2 block: blocks CRF-induced signaling of the CRF-BP/CRF-R2 complex; HEK293 CRF-R2/CRF-BP, CRF-induced calcium fluorescence; inhibition, % at 11.8 µM; 350,000 compounds, 0.59% hits;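 active means inhibition of the ligand-induced calcium signal above about 50% at the single tested concentration, limit read from the data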
# beta cell repl: inducers of beta-cell replication in MIN6 cells. proliferation, % at 10 µM. AID 2380. 330,000 compounds, 0.29% hits. MIN6 cells proliferation, ATPlite luminescence, 48 h; cells starved in 0.2% serum; 100% = growth in 10% serum;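 active means compounds whose signal lies at least 3.5 SD above the mean of all wells on their plate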;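 further: 0% = DMSO-treated cells in low-serum medium and 100% = 10% serum control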
# iPSC survival up: increases survival of single human iPS cells; hiPSC single-cell survival, ATPlite luminescence; 100% = ROCK inhibitor wells, 0% = DMSO; survival enhancement, % at 20 µM; 360,000 compounds, 0.044% hits; in the data active means survival enhancement above about 18%;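 further: cells exposed to compounds for 16 hours before the ATP read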
# CRFR2-BP ag: agonists of human CRF-binding protein/CRF-R2 receptor complex | HEK293 CRF-R2/CRF-BP, calcium dye fluorescence (FLIPR); percent of saturating CRF peptide response | activation, % at 13.2 µM | 350,000 compounds, 0.46% hits;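 active means activation of at least 50%, plus an integration ratio under a set limit after plate pattern correction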;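 further: plate controls were neutral control wells without compound for no effect and CRF at EC100 for full effect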
# * marks the source's active call; other numbers are inactive results; i = inactive; / = not tested or not shown.
SMILES,UCH37 inh,Cardio protect,CRFBP-R2 block,beta cell repl,iPSC survival up,CRFR2-BP ag
O=C(NCc1ccco1)C1CC(c2ccc(C(F)(F)F)cc2)=NO1 (stereo not drawn),27*,-12,-2,-4,0,-1
Cc1cc(C(=S)N2CCOCC2)c(C)n1-c1ccc(Cl)cc1,4,9,10,-3,1,1
O=C(NC(Cc1ccccc1)C(=O)O)/C(=C/c1ccccc1)NC(=O)c1cccc(Br)c1 (stereo not drawn),31*,-7,8,-3,2,-1
COC(=O)c1ccc(Cn2nnc3c(=O)[nH]c(C4CCCN(S(=O)(=O)c5ccccc5)C4)nc32)cc1 (stereo not drawn),3,61*,21,-1,0,0
CC(OC(=O)CCc1nc2ccccc2c(=O)[nH]1)C(=O)NCc1ccc2c(c1)OCO2 (stereo not drawn),0,67*,2,0,0,-2
Cc1ccc(NC(=O)c2ccccc2NS(=O)(=O)c2ccc(Cl)s2)cc1S(=O)(=O)N1CCOCC1,-3,-28,87*,0,2,43
COc1ccc(NC(=O)CC(C)=NNC(=O)c2ccncc2)c([N+](=O)[O-])c1,3,/,/,/,/,/
S=c1[nH]nc(COc2ccccc2)n1N=Cc1c(Cl)cccc1Cl,4,/,/,/,/,/
O=C(c1ccccc1[N+](=O)[O-])N1CCc2ccccc2C1,5,2,15,2,1,-3
O=C(O)CCCNC(=O)Nc1ccccc1,-1,8,-4,-3,-1,-1
O=C(O)c1ccc(NN=C2CCCc3ccccc32)cc1,22*,/,/,/,/,/
C=CCN(c1ccccc1)S(=O)(=O)c1cccc(C(=O)O)c1,4,2,98*,3,5,-5
COCCCn1c(N)c(-c2nc3ccccc3n2C)c2nc3ccccc3nc21,-20,11,-180,-2,-2,92*
CC(CC(=O)Nc1ccc(C)c(Cl)c1)=NNC(=O)Cc1cccs1,4,/,/,/,/,/
O=C1C(NS(=O)(=O)c2ccc(Br)cc2)=C(N2CCCCC2)C(=O)c2ccccc21,14,-12,-24,-5,0,0
O=C(CC(c1ccccc1)c1ccccc1O)NCc1ccccc1Cl (stereo not drawn),4,0,67*,0,0,-11
Cc1cccc(N=Cc2c(O)cc(C)oc2=O)n1,-3,/,/,/,/,/
Fc1ccccc1SCc1nnc(-c2ccccc2Br)o1,32*,-9,-6,0,0,1
Cc1ccc(-c2nnc(SCC(=O)NN=Cc3ccc(C)s3)n2-c2ccc(C)cc2)cc1,-1,/,/,/,/,/
CC(=O)Oc1ccc2cc(-c3cccnc3)c(=O)oc2c1,i,6,79*,/,-2,0
COCCn1c(-c2ccsc2)nc2c1c(=O)[nH]c(=O)n2CC(C)C,1,3,51*,2,1,48
CCOc1ccccc1C(=O)NN=Cc1c[nH]c2ccccc12,-11,/,/,/,/,/
O=[N+]([O-])c1ccccc1/C=C/C=Nn1c(-c2ccc(Cl)cc2)n[nH]c1=S,3,/,/,/,/,/
C=CCn1c(COc2ccccc2)nnc1SC(C)C(=O)N/N=C/c1cc(Cl)ccc1O (stereo not drawn),/,67*,-14,-4,8,0
Cc1ccc(NC(=O)Nc2cccc([N+](=O)[O-])c2)cc1F,4,-27,28,0,-1,26
SMILES,UCH37 inh,Cardio protect,CRFBP-R2 block,beta cell repl,iPSC survival up,CRFR2-BP ag
COc1ccc(C2=Nn3c(nnc3-c3cccnc3)SC2)cc1,4,2,-2,/,4,0
Cc1nn(CC(=O)NCCc2cccs2)c(=O)c2nn(-c3ccccc3)c(C)c12,3,-5,-11,-2,0,0
O=C(Cc1ccc(F)cc1)NN=Cc1ccccn1,2,/,/,/,/,/
CC(CC(=O)NCC(C)C)=NNC(=O)COc1cc(C)c(Br)cc1Br,-1,/,/,/,/,/
C=CC[C@@H](CC(=O)NCCO)C(=O)N[C@@H](COC(=O)[C@@H](CC=C)CC(=O)OC(C)(C)C)Cc1c[nH]c2ccccc12,23*,31,3,0,-2,0
COc1cccc(C=NNC(=O)c2ccccc2N(Cc2ccccc2)S(=O)(=O)c2ccccc2)c1OC,0,/,/,/,/,/
C=CCn1c(SCC(=O)c2ccc(O)c(O)c2)nnc1-c1cccc(OC)c1,/,54*,4,-1,1,-1
CCCCCCCCCCSc1n[nH]c(NC(C)=O)n1,4,1,-12,1,0,-1
O=C1C(Cl)=C(NCc2cccnc2)C(=O)c2ccccc21,25*,-17,11,-7,0,-7
c1ccc(-c2csc(=Nc3cccnc3)n2CC2CCCO2)cc1 (stereo not drawn),3,-8,42,0,2,-3
COc1ccc(N2C(=O)CSC23C(=O)N2c4c(cccc43)C(C)=CC2(C)C)cc1 (stereo not drawn),3,-11,84*,-4,0,-6
CC(C)CN=Cc1c(O)c([N+](=O)[O-])cc2oc3c(c12)CCCC3,10,95*,13,-5,0,1
Clc1nnc(NN=Cc2ccccc2)c2ccccc12,3,/,/,/,/,/
O=C(Nc1cccc(-c2nnc(-c3ccccc3)o2)c1)c1ccco1,3,25,-42,-3,-1,-1
Cn1cccc1C=NNC(=O)C1COc2ccccc2O1 (stereo not drawn),6,/,/,/,/,/
CCN(CC)c1ccc2cc(S(=O)(=O)c3ccc(Cl)cc3)c(=O)oc2c1,-44,-3,-83,-4,1,118*
CC(=NNc1cc(N2CCOCC2)ncn1)c1ccc(O)cc1,4,/,/,/,/,/
FC(F)(F)c1ccccc1C=NN1CCN(Cc2ccccc2)CC1,2,/,/,/,/,/
COc1cccc(/C=N/Nc2ncnc3scc(-c4ccccc4)c23)c1O,/,70*,-8,-5,0,0
Cc1cnc(NC(=O)CSc2ncc(-c3ccccc3)n2Cc2ccco2)s1,4,6,-59,-5,-4,60*
Cc1nc(SCC(=O)Nc2nc3ccccc3s2)c(C#N)c(C)c1C,-3,-8,-8,-6,-7,-1
OC(CN1C2=NCCN2c2ccccc21)c1ccc2c(c1)OCO2 (stereo not drawn),3,33,52*,8,1,3
COCCNC(=O)c1onc(CSc2cccc(OC)c2)c1C(=O)O,0,4,16,6,1,0
CCn1cc(C=NNS(=O)(=O)c2ccc(C)cc2)c(C)n1,-2,/,/,/,/,/
CC(=NNS(=O)(=O)c1c(C)cc(C)cc1C)c1ccncc1,4,/,/,/,/,/
NC(=O)c1oc2ccccc2c1NC(=O)c1ccccc1,2,12,-17,-1,1,1
Cc1nc2ccccc2c(=O)n1N=Cc1ccc(O)c(O)c1O,11,/,/,/,/,/
